Reference: ChEMBL document CHEMBL4513216, “Probing the Open Global Health Chemical Diversity Library for Multistage-Active Starting Points for Next-Generation Antimalarials” (ACS Infect Dis, 2020)

Experiment: Toxicity liver stage against HepG2, at 10uM
Assay type: cell-based
Set-up: test concentration 10 uM, cell line HepG2-A16-CD81EGFP
Conditions: human, HepG2-A16-CD81EGFP cells; read-out: INHIBITION
Method in brief: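 Uninfected HepG2-A16-CD81EGFP cells, 3 × 10^3 per well, 1536-well, plated on prespotted compound at 10 μM final, parasite-free screening media added to match infected plates; puromycin 10 μM positive, DMSO 0.5% negative; run in parallel with 48 h PbLuc assay at 37 °C, 5% CO2; viability by CellTiter-Glo luminescence, normalized to controls.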

| Compound | cytotoxicity at 10 µM |
| --- | --- |
| O=C([C@H]1COC[C@H]2CN(C3CCCCC3)C[C@H]21)N1CCOCC1 | -110% |
| CCCc1ccc(C(=O)N2CCc3c(nc(N(C)C)[nH]c3=O)C2)cc1 | 8.7% |
| Cc1nc(S(=O)(=O)CCn2cccn2)n(C2CCCCC2)c1C | -5.58% |
| CCOCCOC(C)C(=O)Nc1nccn1Cc1ccccc1 (stereo not given) | 3.94% |
| CC(C)CNC(=O)c1nnsc1-c1ccccc1 | 10.3% |
| COCc1noc(CN2C[C@H](C3CC3)[C@@H](N(C)C)C2)n1 | 1.31% |
| Cc1cc(C(F)(F)F)nc(N2CCN3CCCC3C2)n1 (stereo not given) | 4.78% |
| CCCS(=O)(=O)N1CC[C@H]2OCC[C@@]2(c2nnc(C)o2)C1 | 8.43% |
| CCS(=O)(=O)N1CCCCC1c1nc(CC(C)C)no1 (stereo not given) | 0.253% |
| COc1ccccc1OCC(=O)NS(=O)(=O)c1ccc(Br)s1 | -8.72% |
| Cn1cccc1C(=O)N1CCC2(CC1)CN(S(C)(=O)=O)c1ccccc12 | 4.73% |
| Cc1cc(NS(=O)(=O)c2cccs2)ccc1-n1cccc1C(=O)O | -2.68% |
| Cc1cc(C)n(C2CN(C(=O)c3cn4ccsc4n3)C2)n1 | 4.99% |
| O=C(O)CC[C@@H]1CN(c2ncccc2F)CC[C@@H]1N1CCOCC1 | -9.11% |
| CC(=O)N1CCCC1C(=O)NCCOc1cccc(F)c1 (stereo not given) | -7.81% |
| COCCCN(C)C(=O)c1cccc(Nc2cnccn2)c1 | -8.43% |
| CCN1CC(C(=O)N2CCC(Oc3ccccc3Cl)CC2)CC1=O (stereo not given) | -22.4% |
| N#Cc1cccc(CN2CC[C@@H]3[C@@H]2CC(=O)N3Cc2ccncc2)c1 | -73.7% |
| CCCN1C(=O)CC2(CCCNC2)C1=O (stereo not given) | 4.1% |
| Cc1nn2cc(CCNC(=O)c3cc(C(C)C)nn3C)nc2s1 | 34.9% |
| CC1COC2(CCN(C(=O)Cc3ccncc3)CC2)C1 (stereo not given) | -105% |
| c1cc(-c2nnn3c2COC(CNCC2CCOCC2)C3)ccn1 (stereo not given) | -23.8% |
| CC(C)n1nc2c(cc1=O)CN(Cc1nc3ccccc3o1)CC2 | -2.19% |

| Compound | cytotoxicity at 10 µM |
| --- | --- |
| CNS(=O)(=O)Cc1ccc(CNC(=O)Nc2cn[nH]c2)cc1 | -0.935% |
| CC(C)(C)C(=O)NC[C@H]1Cn2c(-c3ccccc3)cnc2CO1 | -3.69% |
| Cn1ncc2ccc(C3CCCN(Cc4ccsc4)C3)nc21 (stereo not given) | 8.61% |
| Cc1c(CN(C)C(=O)c2ccnn2C)cnn1C | -5.33% |
| OCCOc1ccc(NCc2cccc3cccnc23)cn1 | -3.24% |
| O=C(c1cnccn1)N1CC[C@H]2[C@H]1CCN2S(=O)(=O)C1CC1 | -168% |
| Cc1ccc(N2CC3(CCN(C(=O)c4ccoc4)C3)C2)nn1 | -11.6% |
| Cn1cc(CN2CC[C@@H]3[C@@H]2CCN3Cc2ccc3c(c2)OCO3)cn1 | -3.63% |
| Cc1nc(CSc2nc(=O)ccn2C(C)C)cs1 | 16.4% |
| Cn1nccc1CNC(=O)Cn1nc(C(F)(F)F)cc1C1CC1 | -6.36% |
| CCn1nnc(NCc2cc(Br)cc(Br)c2OC)n1 | 13.3% |
| CN(C)S(=O)(=O)N1CCC[C@]2(C[C@@H](Oc3ncccc3F)CO2)C1 | -82.2% |
| CCn1cnnc1C1CCN(C(=O)CC(C)n2cccc2)CC1 (stereo not given) | -1.49% |
| CS(=O)(=O)NCCCNC(=O)c1cnc(-c2ccsc2)s1 | -13.7% |
| COc1cc(C(=O)NCCc2ccc(Cl)cc2)on1 | -0.295% |
| CCCOC1CCCN(C(=O)c2cc(CN(CC)CC)c(CC)o2)C1 (stereo not given) | 10.1% |
| CCOc1cc(Cl)ccc1CNC(=O)c1ccc(=O)n(C)c1 | -4.01% |
| O=C(CN1CCOC(c2ccc(Cl)s2)C1)NCc1ccco1 (stereo not given) | -3.09% |
| O=C(c1scc2c1OCCO2)N1CCN(Cc2cccc(F)c2)CC1 | 0.993% |
| CN(Cc1ccsc1)C(=O)CN1CCCC(Cn2cncn2)C1 (stereo not given) | -11.3% |
| CC(C)N1C[C@H](NC(=O)c2coc(COc3cccc(F)c3)n2)[C@@H](O)C1 | -145% |
| Cc1ccc2c(c1)OC(C)CN2C(=O)Cc1ccc(C)nc1 (stereo not given) | -44.2% |
